Test system: Aorta
Experiment: Vasodilation activity in Wistar rat thoracic aorta assessed as reduction of norepinephrine hydrochloride-induced contracture after 2 hrs
Assay type: functional, tissue-based
Outline: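 Endothelium-denuded aortic preparations (functional endothelium removed, confirmed by <10% acetylcholine relaxation of pre-contracted aorta) equilibrated 2 h under 2 g resting tension. Contraction to norepinephrine hydrochloride (3 × 10^-7 to 3 × 10^-3 M) recorded isometrically before and after increasing test concentrations. DMSO stock 50 mg/ml; DMSO-only controls. IC50 = concentration giving 50% reduction of maximal norepinephrine contracture.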

In order of falling IC50:
1. CCOC(=O)c1c(-c2ccc(F)cc2)cc(-c2ccccc2)nc1Nc1ccc(Cl)cc1  715 µM
2. CCOC(=O)c1c(-c2ccc(F)cc2)cc(-c2ccccc2)nc1Nc1ccccc1  367 µM
3. CCOC(=O)c1c(-c2ccc(F)cc2)cc(-c2ccccc2)nc1N1CCCCC1  346 µM
4. CCOC(=O)c1c(-c2ccc(C)cc2)cc(-c2ccccc2)nc1N1CCOCC1  340 µM
5. CCOC(=O)c1c(-c2ccc(F)cc2)cc(-c2ccccc2)nc1N  335 µM
6. CCOC(=O)c1c(-c2ccc(C)cc2)cc(-c2ccccc2)nc1N  327 µM
7. CCOC(=O)c1c(-c2ccc(C)cc2)cc(-c2ccccc2)nc1Nc1ccc(Cl)cc1  266 µM
8. CCOC(=O)c1c(-c2ccc(F)cc2)cc(-c2ccccc2)nc1Nc1ccc(OC)cc1  254 µM
9. CCOC(=O)c1c(-c2ccc(C)cc2)cc(-c2ccccc2)nc1Nc1ccc(OC)cc1  233 µM
10. CCOC(=O)c1c(-c2ccc(C)cc2)cc(-c2ccccc2)nc1N1CCN(c2nc(-c3ccccc3)cc(-c3ccc(C)cc3)c2C(=O)OCC)CC1  229 µM
11. CCOC(=O)c1c(-c2ccc(C)cc2)cc(-c2ccccc2)nc1N1CCCCC1  175 µM
12. CCOC(=O)c1c(-c2ccc(F)cc2)cc(-c2ccccc2)nc1N1CCOCC1  146 µM
